Screening data (PubChem BioAssay)
Shown are actives, neighbours in structure and some others; about 2.1% of the full set was active somewhere.
UCH37 inh: inhibitors of human UCH37 deubiquitinase, primary screen, biochemical, Ub-AMC cleavage, fluorescence | Ubiquitin carboxyl-terminal hydrolase isozyme L5 (Homo sapiens), Q9Y5K5 | purified proteasome/UCH37 | 0.33% of 330,000 active | inhibition, % (no concentration beside the values);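 active = mean inhibition over replicate wells above about 20%, limit read from the data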
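Material: human UCH37 enzyme supplied as purified proteasome complex / Amount: 0.15 nM proteasome as dispensed / Buffer or medium: pH 7.4 Tris-HCl (50 mM) with ovalbumin, ATP-MgCl2, DTT / Times: preincubation 30 min, reaction 25 min, room temperature / Technique: AMC fluorescence from Ub-AMC cleavage, excitation 355 nm, emission 460 nm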
PfGluPho inh: PfG6PD enzyme inhibitors, primary screen, biochemical, fluorescence intensity, uHTS | inhibition, % at 20 µM | 0.78% of 350,000 active | glucose-6-phosphate dehydrogenase-6-phosphogluconolactonase (Plasmodium falciparum 3D7) | PfGluPho enzyme, NADPH resazurin-diaphorase fluorescence | AID 504690, 2011;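 active = inhibition reaching at least a set limit at 20 µM in the primary screen, cut at about 59% in these data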
aDG glyco up: activators of alpha-DG glycosylation, primary screen, uHTS, Pro5-aDG cells, AlphaScreen | alpha-DG glycosylation AlphaScreen (IIH6); 0% Pro5, 100% B10-LARGE cell signal | activation, % at 10 µM | 0.22% of 360,000 active;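 active = activation of at least 8% versus controls, or a plate z-score of at least 8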;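 note: Pro5 are CHO cells carrying HIG-tagged alpha-DG that lacks glycosylation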
HKDC1 inh: HKDC1 hexokinase inhibitors, primary screen, biochemical, fluorescence, uHTS; recombinant HKDC1, G6PDH/diaphorase resazurin coupled fluorescence; 0.16% of 340,000 active; Q2TB90; inhibition, % at 20 µM;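 active = inhibition above about 35% when tested at 20 µM, limit read from the data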
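Material: recombinant HKDC1 hexokinase; Amount: HKDC1 at 5 µg/mL; Medium: Tris pH 8.0 buffer with MgCl2, Tween-20, BSA, BME; Schedule: 90 min reaction incubation at room temperature, dark; Technique: coupled resazurin fluorescence, excitation 525 nm, emission 613 nm.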
Beta2AR agonist: beta2AR agonists driving receptor internalization, primary screen, cell-based, FAP fluorogen, flow cytometry. Beta-2 adrenergic receptor (Homo sapiens), P07550. Am2.2-beta2AR cells. response, % (test concentration not listed). 0.43% of 340,000 active;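 active = response above a set limit, near 3 SD of response in nonfluorescent compounds, cut at about 42% in these data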
Target sequence (P07550 whole entry, looked up): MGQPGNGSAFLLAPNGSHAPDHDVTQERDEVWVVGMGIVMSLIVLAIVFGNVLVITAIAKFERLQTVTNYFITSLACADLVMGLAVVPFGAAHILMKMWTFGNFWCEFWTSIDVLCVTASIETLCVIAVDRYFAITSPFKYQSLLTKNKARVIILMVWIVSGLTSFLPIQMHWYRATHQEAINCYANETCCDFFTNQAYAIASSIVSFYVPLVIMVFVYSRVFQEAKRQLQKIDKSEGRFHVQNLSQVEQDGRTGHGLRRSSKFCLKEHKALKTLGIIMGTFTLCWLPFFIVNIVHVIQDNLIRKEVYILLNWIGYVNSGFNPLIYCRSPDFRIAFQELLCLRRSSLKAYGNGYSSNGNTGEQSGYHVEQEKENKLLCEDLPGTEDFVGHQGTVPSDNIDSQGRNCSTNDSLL
Cardio protect: cardioprotection against H2O2-induced cell death, primary screen, uHTS, H9c2 cells, ATPLite luminescence; H9c2 cardiomyocytes, H2O2 injury protection, 2 h; protection from H2O2 cell death, % at 20 µM; 0.63% of 360,000 active;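 active = compounds giving at least 50% protection of heart cells from peroxide-induced death in the single-dose screen, raw or plate-pattern-corrected value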
Beta2AR ag CP1: beta2AR agonists via receptor internalization, confirmation, cell-based, FAP fluorogen, flow cytometry, single point, cherry pick 1. shares compounds with Beta2AR agonist. Am2.2-beta2AR cells, FAP surface receptor; stronger effect = lower value. percent response (surface receptor), % at 10 µM. 25% of 1,100 active. AID 540358, 2011;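 active = surface receptor percent response at or below 58%, roughly 3 SD from nonfluorescent compounds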
FAP fluor counter: flagged in Am2.2 fluorescence counterscreen for beta-2AR agonists; shares compounds with Beta2AR agonist; Am2.2 cells, FAP fluorogen flow cytometry; stronger effect = lower value; calls only at 10 µM; 1,100 tested, under 10 active; AID 588765;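 active = percent response below a set limit in fluorescence channel 1 and below 50% in channel 8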
A number is an active result; - = inactive; . = no result shown; + = active, no number.

SMILES	UCH37 inh	PfGluPho inh	aDG glyco up	HKDC1 inh	Beta2AR agonist	Cardio protect	Beta2AR ag CP1	FAP fluor counter
CS(=O)(=O)n1nc(-c2ccc(Cl)cc2)nc1N	-	-	-	-	-	-	.	.
CCCc1nc2oc3c(NCCN(C)C)ncnc3c2c2c1CCCC2	-	-	-	-	-	-	-	-
O=C(Nc1ccc(-c2nc3ncccc3o2)cc1)c1ccc([N+](=O)[O-])o1	.	-	-	-	53	-	28	-
COc1ccc(/C=N/Nc2ccc(C(=O)O)cc2)c(OC)c1OC	.	-	-	-	-	-	.	.
CCCCCn1nc(C)c(C=NNC(=O)c2cc(C)oc2C)c1C	-	.	.	.	.	.	.	.
O=C(Nc1nc(-c2ccco2)cs1)c1ccccc1	-	-	-	-	43	-	-	-
O=C(CC(=O)NN=Cc1ccc(F)cc1)NN=Cc1ccc(F)cc1	-	.	.	.	.	.	.	.
Cc1ccc(-n2nnc3c(SCC(=O)NCC4CCCO4)ncnc32)cc1 (stereo not drawn)	-	-	-	-	51	-	-	-
CCCNC(=O)c1nnsc1S(=O)(=O)c1ccc(Cl)cc1	-	-	-	-	81	-	55	-
COc1ccc(C(CCNCc2ccc(N(C)C)cc2)c2ccccc2OC)cc1 (stereo not drawn)	-	-	-	-	-	-	-	-
CC(C)(C)C(=O)CC1(O)C(=O)N(Cc2ccc(Cl)cc2)c2ccccc21 (stereo not drawn)	-	-	-	-	54	-	-	-
O=C(NC1CCc2ccccc21)c1cc(COc2cncc(Cl)c2)on1 (stereo not drawn)	-	-	-	-	-	-	-	-
CC1CCN(S(=O)(=O)c2ccc(C(=O)Nc3nnc(-c4ccco4)o3)cc2)CC1	-	-	-	-	51	-	-	-
CCc1ccc(OCC(=O)Nc2ccc(-c3nc4ccccc4o3)c(O)c2)cc1	-	-	-	-	93	-	1.1	-
Oc1ccccc1/C=N/Nc1nc2ccccc2o1	.	-	-	-	-	-	-	-
CC(=NNC(=O)c1cnccn1)c1ccncc1	-	.	.	.	.	.	.	.
CC(C)Cn1c(N)c(C(=O)COC(=O)c2cc(-c3ccccc3)nc3ccccc23)c(=O)n(C)c1=O	-	-	-	-	-	-	.	.
CC(=NNC(=O)c1ccc(-c2ccccc2)cc1)c1ccco1	-	.	.	.	.	.	.	.
O=c1[nH]c2ccccc2cc1CN(Cc1ccco1)S(=O)(=O)c1ccc(F)cc1	-	-	-	-	-	-	-	-
CCCc1nc2oc3c(Cl)ncnc3c2c2c1CCCC2	-	-	-	-	44	-	-	-
CCn1c2ccccc2c2cc(Nc3cc(C)nc4ncnn34)ccc21	-	-	-	-	42	-	-	-
Cc1cccc2nc(COc3ccc4ccccc4c3Br)cn12	.	-	-	-	98	-	26	-
CC(=O)Nc1ccc(-c2nnc(SCc3ccc(C)cc3)n2C)cc1	-	-	-	-	42	-	-	-
Cc1cc(S(=O)(=O)N2CCOCC2)ccc1OCC(=O)Nc1ccc(Br)cc1F	-	-	-	-	-	-	-	-
CN1CCN(c2ccc(NC(=O)COc3ccccc3[N+](=O)[O-])cc2)CC1	-	-	-	-	-	-	.	.
SMILES	UCH37 inh	PfGluPho inh	aDG glyco up	HKDC1 inh	Beta2AR agonist	Cardio protect	Beta2AR ag CP1	FAP fluor counter
O=C(CCn1cnc(-c2ccccc2)c1-c1ccccc1)NN=Cc1ccccc1O	-	.	.	.	.	.	.	.
CC1CC2(C)Oc3ccccc3CC2C(C)C1CNCCCN(C)C (stereo not drawn)	-	-	-	-	42	-	-	-
O=C1C(O)CC2c3ccccc3CC3(CCCC3)N12 (stereo not drawn)	-	-	-	-	-	-	-	-
CCN(Cc1ccccc1)S(=O)(=O)c1cc(C(=O)NC(C)C2CC3CCC2C3)ccc1OC (stereo not drawn)	-	-	-	-	49	-	52	-
CN(CCCN1CCOCC1)Cc1cn(C)nc1-c1ccccc1F	-	-	-	-	-	-	-	-
COc1ccc(N2CCN(C(=O)CN(C)S(=O)(=O)c3cc(C)ccc3OC)CC2)cc1	-	-	-	-	-	-	-	-
CC(CC(=O)NC(C)(C)C)=NNC(N)=S	-	.	.	.	.	.	.	.
CNC[C@H](NC[C@@H](NCCCc1ccccc1)c1ccccc1)[C@H](C)O	-	-	-	-	55	-	-	-
COc1ccc(CNCCC(c2ccc(OC)cc2)c2ccccc2OC)cc1 (stereo not drawn)	-	-	-	-	-	-	-	-
CCCN1C(=O)COc2ccc(C(=O)c3ccccc3C(=O)O)cc21	-	-	-	-	-	-	.	.
CC(/C=C/c1ccccc1)=NNC(=O)c1cc([N+](=O)[O-])cc([N+](=O)[O-])c1	-	.	.	.	.	.	.	.
O=[N+]([O-])c1cc(C=NNc2nc(-c3ccccc3)cs2)ccc1O	-	.	.	.	.	.	.	.
O=C1c2ccccc2NC(c2ccc(-c3ccccc3F)o2)N1O (stereo not drawn)	-	-	-	-	-	-	.	.
Cn1c(=O)n(C)c2cc([N+](=O)[O-])c(N3CCN(S(=O)(=O)c4ccc(C(C)(C)C)cc4)CC3)cc21	-	-	-	-	48	-	-	-
Cc1ccc(C)c(S(=O)(=O)N2CCN(C(=O)C3CCN(C(=O)c4ccc(F)cc4)CC3)CC2)c1	-	-	-	-	60	-	-	-
O=C(Nc1ccc2oc(-c3ccccc3F)nc2c1)c1ccccc1F	-	-	-	-	-	-	-	-
Brc1cc2c(cc1C=NNc1nc(N3CCCC3)nc(N3CCOCC3)n1)OCO2	-	.	.	.	.	.	.	.
Cc1cccc2nc(CSc3ccccc3N)cn12	-	-	-	-	-	-	.	.
Cc1nn(-c2ccccn2)c2nc(-c3cccs3)cc(C(=O)NCc3ccco3)c12	-	-	-	-	43	-	-	-
CCC(NC(C)C)C(O)c1ccc(O)c(O)c1 (stereo not drawn)	-	-	-	-	-	-	42	-
O=C(Nc1cnn(Cc2c(Cl)cccc2Cl)c1)C(c1ccccc1)c1ccccc1	-	-	-	-	43	-	-	-
C=CCn1c(-c2ccc(Cl)cc2)c[nH]c1=S	-	-	-	-	.	-	-	-
CCC(C=NNc1ccc(S(=O)(=O)N2CCCC2)cc1[N+](=O)[O-])CC	-	.	.	.	.	.	.	.
CCN(CC)c1ccc(C=NN2CC(=O)NC2=S)cc1	-	.	.	.	.	.	.	.
